NR3A LBD binder: NR3A (human) ligand-binding domain modulation. NR3A LBD differential scanning fluorimetry, Tm shift; 0% = protein alone, 100% = glycine-bound protein. Tm shift relative to glycine control, % at 25 µM. actives 2.5% (n = 340,000). AID 1259313;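 active = melting temperature shift of at least 10% of the positive control shift, at one fixed dose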
CHOP inh: inhibitors of CHOP induction in ER stress response. CHO-K1 CHOP-promoter luciferase, tunicamycin-induced, 15-18 h. inhibition, % at 10 µM. actives 3.8% (n = 220,000);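 active = compounds that reduced the stress-induced luciferase reporter signal by more than about 70% of percent inhibition, limit read from the data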;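 also: 0% = tunicamycin plus vehicle and 100% = wells without tunicamycin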
WT yeast gro inh: growth inhibition of WT yeast, mitochondrial fusion screen | mitochondrial fusion phenotypic screen, WT strain | inhibition, % at 10 µM | actives 2.1% (n = 190,000) | AID 1362; in the data active = inhibition above about 58%; tested in S. cerevisiae
Tb MetRS inh: Trypanosoma brucei MetRS inhibition; actives 0.4% (n = 360,000); inhibition, % at 11.9 µM; purified T. brucei MetRS, ATP depletion, Kinase-Glo luminescence;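 active = inhibition above a per-plate cutoff of the control wells' mean inhibition plus 3 SD, cut at about 5.5% in these data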;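 also: 0% = DMSO wells median and 100% = median of wells with control inhibitor compound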
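Material – parasite MetRS enzyme · Medium – HEPES-MgCl2-KCl buffer plus DTT, spermine, BSA, pyrophosphatase · Reagent – ATP, methionine and E. coli bulk tRNA substrates · Times – 15 min enzyme-compound preincubation, 2 h reaction, 10 min detection, 25 °C · Measured by – luminescence of leftover ATP · Evaluation – percent inhibition relative to median high and low control wells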
MPTP inh: inhibitors of mitochondrial permeability transition pore | inhibition, % at 10 µM | isolated mouse mitochondria, Ca2+ swelling absorbance, 30 min | AID 602449 | actives 1.4% (n = 360,000);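 active = inhibition of 50% or more, scaled per plate between neutral and stimulator controls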;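 also: 0% = DMSO wells given calcium and 100% = 1 mM EGTA wells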
EBV gp42 inh: EBV gp42 inhibition; AID 1085; Fluorescence polarization binding assay, mP read-out; actives 0.42% (n = 220,000); inhibition, % (tested at 21.74 µM); Q1HVG2; in the data active = inhibition above about 50%
Target sequence (Q1HVG2 whole entry, looked up): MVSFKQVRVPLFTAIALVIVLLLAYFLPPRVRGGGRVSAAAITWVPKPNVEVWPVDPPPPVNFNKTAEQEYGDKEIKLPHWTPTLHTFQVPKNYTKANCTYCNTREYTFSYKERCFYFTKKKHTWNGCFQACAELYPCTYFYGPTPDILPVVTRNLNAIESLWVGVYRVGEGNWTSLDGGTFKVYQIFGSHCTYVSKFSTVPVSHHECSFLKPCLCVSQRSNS
Numbers without * were called inactive; . = not tested or not shown. Most compounds without a hit are left out; they make up all but 6.4% or so of the library.

SMILES	NR3A LBD binder	CHOP inh	WT yeast gro inh	Tb MetRS inh	MPTP inh	EBV gp42 inh
CCN(CC)c1ccc(NC(=O)C2CC(=O)N(Cc3ccccc3)C2)cc1 (configuration not stated)	0	26	-8	-1	1	-11
O=C(C1=C(O)/C(=C/c2ccc(O)cc2)CCC1)C(F)(F)F	12*	8	67*	-1	5	-19
COc1c(-c2ccc(O)c(O)c2)oc2cc(O)cc(O)c2c1=O	16*	-28	.	-1	2	-19
CCOC(=O)CC1(C)NC(=O)c2c(C)sc(C(=O)OCC)c2N1 (configuration not stated)	-1	-2	6	-1	-4	-7
CC1(C)CC(=O)C2=C(C1)N(c1ccc(F)cc1)C(=O)C2(O)C(F)(F)F (configuration not stated)	1	-11	84*	0	1	-6
CC(C)CCn1c(O)c(N=NC(=O)c2ccco2)c2ccccc21	2	83*	5	-1	0	-3
CCCn1cc(NC(=O)c2cc3n(n2)C(C(F)(F)F)CC(c2ccccc2)N3)cn1 (configuration not stated)	-2	10	-9	-1	-2	-2
Cc1ccc(NC(=O)c2nc[nH]c2C(=O)N[C@@H](C)c2ccccc2)cc1	-2	-5	74*	0	2	-1
COc1cc(/C=C/c2ccc3cccc(OC)c3n2)c(O)c([N+](=O)[O-])c1	-4	94*	21	0	1	-9
O=C(/C=C/c1ccccc1)NCCSCc1ccccc1Cl	-8	25	-8	1	-4	2
CCc1ccc(CSc2nccn2-c2ccccc2)cc1	-7	72*	26	-1	-1	-5
O=[N+]([O-])c1ccc2c(c1)N([O-])C1(CCCCC1)[N+]2=O	-2	95*	.	.	.	-13
O=C1CCc2cc(S(=O)(=O)N3CCN(c4cccc(C(F)(F)F)c4)CC3)ccc2N1	-6	87*	7	-1	0	-19
CN(CC(=O)Nc1ccc(F)c(F)c1F)c1cnccn1	.	74*	0	.	.	-31
NC(=O)c1ccc(N=Nc2c(-c3ccccc3)[nH]n(-c3ccccc3)c2=O)cc1	.	-36	10	.	.	-5
O=C(Oc1ccc(/C=N/NC(=O)c2ccccc2O)cc1)c1ccccc1	13*	2	2	0	17	1
CCOc1ccc(S(=O)(=O)n2cc(-c3ccc(F)cc3)c(N)n2)cc1	-3	95*	-3	0	0	2
O=C(O)CSc1nc(-c2ccc(Cl)cc2)nc2c1oc1ccccc12	-3	74*	13	0	1	-14
CC(C)[C@H](NC(N)=O)C(=O)Nc1ccc(F)c(Cl)c1	1	-17	-6	0	0	-26
COCCNC(=O)CN1C(=O)CC(C)(C)S(=O)(=O)c2ccccc21	-1	22	12	0	-4	-4
O=C(Cc1cccs1)Nc1cccc(-c2nc3ccccc3o2)c1	0	90*	-3	0	0	-13
Cc1ccc(NC(=O)CN(C)C(=O)COC(=O)c2oc3ccccc3c2C)cc1	1	.	.	0	1	.
CCOc1cc(CNC(C)C)c(Cl)cc1OCC(=O)NCCc1ccccc1	-1	-8	-34	0	1	-11
Clc1cccc(Cl)c1-c1noc(CN2CCOCC2)n1	1	-15	.	0	1	-12
CCC(C(=O)OCC(=O)Nc1cccc(OC)c1)c1ccccc1 (configuration not stated)	0	-14	0	-1	2	-5
CCOC(=O)CNC(=O)CSc1ncnc2c1cnn2-c1ccccc1	2	2	9	-1	-3	-15
CN(C)c1ccc(N=Nc2ccccc2C(=O)OCC(=O)NCC2CCCCC2)cc1	-9	36	64*	-1	2	-10
COc1ccc(C2=NN(C(=O)CSc3ncccn3)C(c3ccc(OC)cc3)C2)cc1 (configuration not stated)	-1	6	19	1	0	-77

Assay outcomes from PubChem BioAssay.
